Results taken from ChEMBL document CHEMBL3272012, “5-(Tetradecyloxy)-2-furancarboxylic acid and related hypolipidemic fatty acid-like alkyloxyarylcarboxylic acids” (J Med Chem, 1977).

How the values were obtained:
Rattus norvegicus [1] = test: Increase in liver weight in Wistar rat at 404 umol/kg/day administered through diet for 4 days; format: ADME, organism-based; details: in vivo, po, 96 h
Rattus norvegicus [2] = test: Hypolipidemic activity in Wistar rat assessed as reduction in plasma cholesterol level at 463 umol/kg/day administered through diet for 4 days; format: functional; details: 96 h
Outline: (§1)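 Young male Wistar rats, 170-190 g initial weight, groups of six, given compound mixed thoroughly into Purina Lab Chow ad libitum for 4 or 10 days as stated. Daily dose calculated from food consumption and body weight. Bled by cardiac puncture at end of treatment; plasma cholesterol measured by automated procedure. Expressed as percent reduction versus simultaneous untreated control group; Student's t test.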

Rattus norvegicus [3] = test: Hypolipidemic activity in Wistar rat assessed as reduction in plasma triglyceride level at 463 umol/kg/day administered through diet for 4 days; format: functional; details: 96 h
Rattus norvegicus [4] = test: Increase in liver weight in Wistar rat at 463 umol/kg/day administered through diet for 4 days; format: ADME, organism-based; details: in vivo, po, 96 h
Rattus norvegicus [5] = test: Hypolipidemic activity in Wistar rat assessed as reduction in plasma cholesterol level at 423 umol/kg/day administered through diet for 4 days; format: functional; details: 96 h; outline: as §1
Rattus norvegicus [6] = test: Hypolipidemic activity in Wistar rat assessed as reduction in plasma triglyceride level at 423 umol/kg/day administered through diet for 4 days; format: functional; details: 96 h
Rattus norvegicus [7] = test: Increase in liver weight in Wistar rat at 423 umol/kg/day administered through diet for 4 days; format: ADME, organism-based; details: in vivo, po, 96 h
Rattus norvegicus [8] = test: Hypolipidemic activity in Wistar rat assessed as reduction in plasma cholesterol level at 291 umol/kg/day administered through diet for 4 days; format: functional; details: 96 h
Outline: (§2)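 Young male Wistar rats, 170-190 g at start, in groups of six, given compound mixed into Purina Lab Chow ad libitum for 4 or 10 days as stated. Daily dose was calculated from food consumption and body weight. Plasma was taken by cardiac puncture at the end and cholesterol measured by automated procedure. Results are % reduction versus a concurrent untreated control group, with Student's t test.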

Rattus norvegicus [9] = test: Hypolipidemic activity in Wistar rat assessed as reduction in plasma triglyceride level at 291 umol/kg/day administered through diet for 4 days; format: functional; details: 96 h
Outline: (§3)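 Young male Wistar rats, 170-190 g initial weight, six per group, fed drug mixed thoroughly into Purina Lab Chow ad libitum for the stated days; daily dose calculated from food consumption and body weight. Bled by cardiac puncture at end; plasma cholesterol and triglycerides by automated procedures, expressed as percent reduction versus simultaneous untreated controls; Student's t test.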

Rattus norvegicus [10] = test: Increase in liver weight in Wistar rat at 291 umol/kg/day administered through diet for 4 days; format: ADME, organism-based; details: in vivo, po, 96 h
Rattus norvegicus [11] = test: Hypolipidemic activity in Wistar rat assessed as reduction in plasma triglyceride level at 944 umol/kg/day administered through diet for 10 days; format: functional; details: 240 h
Rattus norvegicus [12] = test: Hypolipidemic activity in Wistar rat assessed as reduction in plasma triglyceride level at 303 umol/kg/day administered through diet for 10 days; format: functional; details: 240 h; outline: as §3
Rattus norvegicus [13] = test: Hypolipidemic activity in Wistar rat assessed as reduction in plasma triglyceride level at 89 umol/kg/day administered through diet for 10 days; format: functional; details: 240 h
Rattus norvegicus [14] = test: Hypolipidemic activity in Wistar rat assessed as reduction in plasma cholesterol level at 944 umol/kg/day administered through diet for 10 days; format: functional; details: 240 h
Outline: (§4)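 Young male Wistar rats (initial weight 170-190 g), groups of six, fed compound mixed into Purina Lab Chow ad libitum for 4 or 10 days; daily dose calculated from food consumption and body weight. Bled by cardiac puncture; plasma cholesterol and triglycerides by automated procedures; percent reduction versus simultaneous untreated controls, Student's t test.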

Rattus norvegicus [15] = test: Hypolipidemic activity in Wistar rat assessed as reduction in plasma cholesterol level at 303 umol/kg/day administered through diet for 10 days; format: functional; details: 240 h; outline: as §2
Rattus norvegicus [16] = test: Hypolipidemic activity in Wistar rat assessed as reduction in plasma cholesterol level at 89 umol/kg/day administered through diet for 10 days; format: functional; details: 240 h; outline: as §4
Rattus norvegicus [17] = test: Increase in liver weight in Wistar rat at 944 umol/kg/day administered through diet for 10 days; format: ADME, organism-based; details: in vivo, po, 240 h
Rattus norvegicus [18] = test: Increase in liver weight in Wistar rat at 303 umol/kg/day administered through diet for 10 days; format: ADME, organism-based; details: in vivo, po, 240 h
Rattus norvegicus [19] = test: Increase in liver weight in Wistar rat at 89 umol/kg/day administered through diet for 10 days; format: ADME, organism-based; details: in vivo, po, 240 h
Rattus norvegicus [20] = test: Increase in cholesterol level in Wistar rat liver at 944 umol/kg/day administered through diet for 10 days; format: ADME, organism-based; details: in vivo, po, 240 h
Rattus norvegicus [21] = test: Increase in cholesterol level in Wistar rat liver at 303 umol/kg/day administered through diet for 10 days; format: ADME, organism-based; details: in vivo, po, 240 h
Rattus norvegicus [22] = test: Increase in cholesterol level in Wistar rat liver at 89 umol/kg/day administered through diet for 10 days; format: ADME, organism-based; details: in vivo, po, 240 h
Rattus norvegicus [23] = test: Hypolipidemic activity in Wistar rat assessed as reduction in plasma cholesterol level at 471 umol/kg/day administered through diet for 4 days; format: functional; details: 96 h; outline: as §1
Rattus norvegicus [24] = test: Hypolipidemic activity in Wistar rat assessed as reduction in plasma triglyceride level at 471 umol/kg/day administered through diet for 4 days; format: functional; details: 96 h
Rattus norvegicus [25] = test: Increase in liver weight in Wistar rat at 471 umol/kg/day administered through diet for 4 days; format: ADME, organism-based; details: in vivo, po, 96 h
Rattus norvegicus [26] = test: Increase in liver weight in Wistar rat at 428 umol/kg/day administered through diet for 4 days; format: ADME, organism-based; details: in vivo, po, 96 h
Rattus norvegicus [27] = test: Hypolipidemic activity in Wistar rat assessed as reduction in plasma triglyceride level at 406 umol/kg/day administered through diet for 10 days; format: functional; details: 240 h
Rattus norvegicus [28] = test: Hypolipidemic activity in Wistar rat assessed as reduction in plasma triglyceride level at 400 umol/kg/day administered through diet for 4 days; format: functional; details: 96 h
Rattus norvegicus [29] = test: Hypolipidemic activity in Wistar rat assessed as reduction in plasma cholesterol level at 406 umol/kg/day administered through diet for 10 days; format: functional; details: 240 h; outline: as §2
Rattus norvegicus [30] = test: Hypolipidemic activity in Wistar rat assessed as reduction in plasma cholesterol level at 400 umol/kg/day administered through diet for 4 days; format: functional; details: 96 h; outline: as §2
Rattus norvegicus [31] = test: Increase in liver weight in Wistar rat at 406 umol/kg/day administered through diet for 10 days; format: ADME, organism-based; details: in vivo, po, 240 h
Rattus norvegicus [32] = test: Increase in liver weight in Wistar rat at 400 umol/kg/day administered through diet for 4 days; format: ADME, organism-based; details: in vivo, po, 96 h
Rattus norvegicus [33] = test: Increase in cholesterol level in Wistar rat liver at 406 umol/kg/day administered through diet for 10 days; format: ADME, organism-based; details: in vivo, po, 240 h
Rattus norvegicus [34] = test: Increase in cholesterol level in Wistar rat liver at 400 umol/kg/day administered through diet for 4 days; format: ADME, organism-based; details: in vivo, po, 96 h

Question: With CCCCCCCCCCCCCCCCSc1ccc(C(=O)O)cc1 as the compound, how does the Activity (Rattus norvegicus [1]) read?
Answer: Its Activity is 6%.

Question: Which results are given for CCCCCCCCCCCCCCSc1ccc(C(=O)O)s1?
Answer: inhibition in vivo at 463 µmol/kg (Rattus norvegicus [2]): 15%; inhibition in vivo at 463 µmol/kg (Rattus norvegicus [3]): 61%; Activity (Rattus norvegicus [4]): 4%

Question: With CCCCCCCCCCCCCCOc1ccc(C(=O)OC)cc1C(=O)OC as the compound, how does the inhibition in vivo at 423 µmol/kg (Rattus norvegicus [5]) read?
Answer: The inhibition in vivo at 423 µmol/kg was 7%.

Question: And the inhibition in vivo at 423 µmol/kg (Rattus norvegicus [6])?
Answer: The inhibition in vivo at 423 µmol/kg was 10%.

Question: What about the Activity (Rattus norvegicus [7]) of the same compound?
Answer: The Activity was 0%.

Question: CCCCCCCCCCCCCCOc1ccc(C(=O)O)c(OCCCCCCCCCCCCCC)c1 was tested. Which inhibition in vivo at 291 µmol/kg (Rattus norvegicus [8]) did it give?
Answer: Its inhibition in vivo at 291 µmol/kg is 0%.

Question: What about the inhibition in vivo at 291 µmol/kg (Rattus norvegicus [9]) of the same compound?
Answer: Its inhibition in vivo at 291 µmol/kg is 0%.

Question: And the Activity (Rattus norvegicus [10])?
Answer: Its Activity is 7%.

Question: Which inhibition in vivo at 944 µmol/kg (Rattus norvegicus [11]) does the source give for CCCCCCCCCCCCc1ccc(C(=O)CC(=O)OC)cc1 here?
Answer: The inhibition in vivo at 944 µmol/kg was 84%.

Question: What about the inhibition in vivo at 303 µmol/kg (Rattus norvegicus [12]) of the same compound?
Answer: Its inhibition in vivo at 303 µmol/kg is 63%.

Question: What about the inhibition in vivo at 89 µmol/kg (Rattus norvegicus [13]) of the same compound?
Answer: The inhibition in vivo at 89 µmol/kg was 6%.

Question: And the inhibition in vivo at 944 µmol/kg (Rattus norvegicus [14])?
Answer: The inhibition in vivo at 944 µmol/kg was 53%.

Question: And the inhibition in vivo at 303 µmol/kg (Rattus norvegicus [15])?
Answer: The inhibition in vivo at 303 µmol/kg was 37%.

Question: And the inhibition in vivo at 89 µmol/kg (Rattus norvegicus [16])?
Answer: Its inhibition in vivo at 89 µmol/kg is 4%.

Question: What about the Activity (Rattus norvegicus [17]) of the same compound?
Answer: Its Activity is 20%.

Question: And the Activity (Rattus norvegicus [18])?
Answer: The Activity was 7%.

Question: What about the Activity (Rattus norvegicus [19]) of the same compound?
Answer: Its Activity is 8%.

Question: And the Activity (Rattus norvegicus [20])?
Answer: Its Activity is 151%.

Question: What about the Activity (Rattus norvegicus [21]) of the same compound?
Answer: The Activity was 97%.

Question: And the Activity (Rattus norvegicus [22])?
Answer: Its Activity is 38%.

Question: With CCCCCCCCCCCCCCOc1ccc(C(=O)O)c(C)c1 as the compound, how does the inhibition in vivo at 471 µmol/kg (Rattus norvegicus [23]) read?
Answer: Its inhibition in vivo at 471 µmol/kg is 6%.

Question: What about the inhibition in vivo at 471 µmol/kg (Rattus norvegicus [24]) of the same compound?
Answer: Its inhibition in vivo at 471 µmol/kg is 27%.

Question: And the Activity (Rattus norvegicus [25])?
Answer: Its Activity is 5%.

Question: How did the Activity (Rattus norvegicus [26]) turn out when CCCCCCCCCCCCCCSc1ccc(C(=O)O)cc1 was run?
Answer: Its Activity is 6%.

Question: How did the inhibition in vivo at 406 µmol/kg (Rattus norvegicus [27]) turn out when CCCCCCCCCCCCOc1ccc(C(=O)CC(=O)OC)cc1 was run?
Answer: Its inhibition in vivo at 406 µmol/kg is 71%.

Question: What about the inhibition in vivo at 400 µmol/kg (Rattus norvegicus [28]) of the same compound?
Answer: Its inhibition in vivo at 400 µmol/kg is 84%.

Question: And the inhibition in vivo at 406 µmol/kg (Rattus norvegicus [29])?
Answer: Its inhibition in vivo at 406 µmol/kg is 27%.

Question: And the inhibition in vivo at 400 µmol/kg (Rattus norvegicus [30])?
Answer: The inhibition in vivo at 400 µmol/kg was 35%.

Question: And the Activity (Rattus norvegicus [31])?
Answer: Its Activity is 34%.

Question: What about the Activity (Rattus norvegicus [32]) of the same compound?
Answer: The Activity was 22%.

Question: What about the Activity (Rattus norvegicus [33]) of the same compound?
Answer: Its Activity is 24%.

Question: What about the Activity (Rattus norvegicus [34]) of the same compound?
Answer: Its Activity is 32%.
